Where “and” joins values, the source holds several entries; their conditions need not be identical. Equal entries are not always repeated.
Legend:
Rattus norvegicus [1] = experiment: (§1) In vivo distribution of the drug in uterus/plasma was determined at 3h following injection of five microcurics of the radiolabeled [125 I] compound in rats; format: ADME, organism-based; details: other tissue
Summary of the method: (§2)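 Immature female Sprague-Dawley rats (20–25 days old) given 3–5 μCi of the ¹²⁵I-radioligand into the femoral vein; killed by cervical dislocation at 1, 2 or 3 h. Uterus blotted free of blood, 10–30-mg samples weighed. Heparinized blood centrifuged, 20-μL plasma samples taken. Gamma counting, dpm by absolute counting method. Expressed as percent dose/gram tissue; uterus/plasma ratio from these values.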

Rattus norvegicus [2] = experiment: In vivo distribution of the drug in uterus/plasma was determined at 1 hr following injection of five microcurics of the radiolabeled [125 I] compound in rats; format: ADME, organism-based; summary of the method: as §2
Rattus norvegicus [3] = experiment: In vivo distribution of the drug in uterus was determined at 1 hr following injection of five microcurics of the radiolabeled [125 I] compound in rats; format: ADME, organism-based; summary of the method: as §2
Rattus norvegicus [4] = experiment: In vivo distribution of the drug in uterus was determined at 3h following injection of five microcurics of the radiolabeled [125 I] compound in rats; format: ADME, organism-based; summary of the method: as §2
Rattus norvegicus [5] = experiment: In vivo distribution of the drug in uterus/plasma was determined at 2 hr following injection of five microcurics of the radiolabeled [125 I] compound in rats; format: ADME, organism-based; summary of the method: as §2
Rattus norvegicus [6] = experiment: In vivo distribution of the drug in plasma was determined at 3h following injection of five microcurics of the radiolabeled [125 I] compound in rats; format: ADME, organism-based; summary of the method: as §2
Rattus norvegicus [7] = species on record: Rattus norvegicus; experiment: Specific activity and expressed as Ci/mmol; format: functional
Rattus norvegicus [8] = experiment: In vivo distribution of the drug in plasma was determined at 2 hr following injection of five microcurics of the radiolabeled [125 I] compound in rats; format: ADME, organism-based; summary of the method: as §2
Rattus norvegicus [9] = experiment: In vivo distribution of the drug in uterus was determined at 2 hr following injection of five microcurics of the radiolabeled [125 I] compound in rats; format: ADME, organism-based; summary of the method: as §2
Rattus norvegicus [10] = experiment: In vivo distribution of the drug in plasma was determined at 1 hr following injection of five microcurics of the radiolabeled [125 I] compound in rats; format: ADME, organism-based; summary of the method: as §2
Rattus norvegicus [11] = experiment: In vivo effect when coinjected with estradiol (50 ug) in immature rat muscle (after 1 hr); format: functional, Muscle tissue
Rattus norvegicus [12] = experiment: as §1; format: ADME, organism-based; details: other tissue; remark: listed apart in the source
Summary of the method: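 Female Sprague-Dawley rats aged 20–25 days received 3–5 µCi of the [125I] radioligand via the femoral vein and were killed by cervical dislocation at 1, 2 and 3 h. Uterus was blotted free of blood, and 10–30 mg samples were weighed. Heparinized blood was centrifuged, and 20 µL plasma samples were taken. Samples were gamma-counted, with dpm found by absolute counting. Values are % dose/g, and the uterus/plasma ratio was derived from them.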

Rattus norvegicus [13] = experiment: In vivo effect when coinjected with estradiol (50 ug) in immature rat uterus (after 1 hr); format: functional
Rattus norvegicus [14] = experiment: In vivo effect when coinjected with estradiol (50 ug) in immature rat liver (after 1 hr); format: functional
Rattus norvegicus [15] = experiment: In vivo effect when coinjected with estradiol (50 ug) in immature rat plasma (after 1 hr); format: functional

Compound | uterus/plasma ratio (Rattus norvegicus [1]) | uterus/plasma ratio (Rattus norvegicus [2]) | Distribution (Rattus norvegicus [3]) [%] | Distribution (Rattus norvegicus [4]) [%] | uterus/plasma ratio (Rattus norvegicus [5]) | Distribution (Rattus norvegicus [6]) [%] | Specific activity (Rattus norvegicus [7]) | Distribution (Rattus norvegicus [8]) [%] | Distribution (Rattus norvegicus [9]) [%] | Distribution (Rattus norvegicus [10]) [%] | Dose (Rattus norvegicus [11]) [%] | uterus/plasma ratio (Rattus norvegicus [12]) | Dose (Rattus norvegicus [13]) [%] | Dose (Rattus norvegicus [14]) [%] | Dose (Rattus norvegicus [15]) [%]
C[C@]12CC[C@@H]3c4ccc(O)cc4CC[C@H]3[C@@H]1CC[C@@]2(O)/C=C/[125I] | 9.7 | 5.5 | 5.89 | 1.1 | 5 | 0.113 | 2200 Ci mM-1 and 2152 Ci mM-1 | 0.192 | 0.96 | 1.09 | – | – | – | – | –
CO[C@H]1C[C@@]2(C)[C@@H](CC[C@@]2(O)/C=C/[125I])[C@@H]2CCc3cc(O)ccc3[C@H]21 | – | 29 | 8.18 | 15.9 | 68.3 | 0.24 | – | 0.25 | 17.2 | 0.28 | 1.29 | 66.3 | 1.25 | 4.52 | 0.34
